Measured values published in ChEMBL document CHEMBL1138477, “8-(4-Methoxyphenyl)pyrazolo[1,5-a]-1,3,5-triazines: selective and centrally active corticotropin-releasing factor receptor-1 (CRF1) antagonists” (J Med Chem, 2009).
Each block holds one compound with its values, some of them ahead of it. The source made the active and inactive calls.

How the values were obtained:
[1] = system: Rattus norvegicus; assay: Ex vivo receptor occupancy of CRF1 receptor in Sprague-Dawley rat brain at 30 mg/kg, po by [125I]sauvagine binding and autoradiography relative to control; format: functional
In short: (§1)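 Sprague-Dawley rats dosed po at 0.3, 1, 3, 10, 30 mg/kg in the defensive-withdrawal vehicle and protocol; brains removed, sectioned, frozen at -80 °C, then ex vivo binding gave occupancy relative to vehicle-treated rats; mean ± SEM.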

[2] = Clearance in female Sprague-Dawley CD rat at 1 mg/kg, iv; format: ADME, organism-based; design: dose 1 mg/kg, route intravenous; conditions: in vivo
In short: (§2)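 Sprague-Dawley CD rats: 1 mg/kg iv bolus in 20% ethanol/saline (apparent pH 3.4) to 3 males and 3 females; 5 mg/kg po in 0.5% methylcellulose with 1% Tween-80 to 3 males. Jugular blood into EDTA, predose to 32 h. Free base quantified by LC/MS after solid-phase extraction (range 5-5000 nM); noncompartmental analysis; F relative to iv.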

[3] = system: Rattus norvegicus; assay: Hepatic blood flow in iv dosed male Sprague-Dawley CD rat; format: ADME, organism-based, Liver; conditions: in vivo
[4] = Oral bioavailability in Beagle dog at 5 mg/kg; format: ADME, organism-based, Canis lupus familiaris; conditions: in vivo
In short: (§3)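 Male beagle dogs (8.0-11.0 kg) dosed iv or po (5 mg/kg oral suspension in 0.5% methylcellulose with 1% Tween-80); plasma sampled 0.25-24 h; liquid-liquid extraction with hexane/ether, LC/MS/MS, quantitation limit 1 ng/mL (2.42 nM); noncompartmental parameters as free base.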

[5] = system: Rattus norvegicus; assay: Anxiolytic-like activity in Sprague-Dawley rat assessed as decrease in latency to exit dark chamber at 10 mg/kg, po measured after 1 hr by defensive withdrawal test relative to control; format: functional; design: scale not given: the % may be the effect or the level left
In short: (§4)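 Male Sprague-Dawley rats (180-300 g), individually housed; open field with cylindrical dark chamber; oral dosing in 0.25% Methocel 1 h before a 15 min session scored blind via video; latency to place all four paws in open field recorded, maximum 900 s; test doses 1.0, 3.0, 10, 30 mg/kg; positive control at 10 mg/kg; n = 12/dose; Kruskal-Wallis then Mann-Whitney U.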

[6] = Volume of distribution at steady state in female Sprague-Dawley CD rat at 1 mg/kg, iv; format: ADME, organism-based; design: dose 1 mg/kg, route intravenous; conditions: in vivo, read-out: Vdss
In short: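 Female Sprague-Dawley CD rats (n = 3) given a single 1 mg/kg iv bolus (free base) in 20% ethanol/physiological saline (apparent pH 3.4). Jugular vein blood taken into EDTA from predose to 32 h. Plasma assayed by solid-phase extraction and LC/MS with an internal standard (range 5–5000 nM). Noncompartmental analysis; mean ± SD.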

[7] = system: Rattus norvegicus; assay: Ex vivo receptor occupancy of CRF1 receptor in Sprague-Dawley rat brain at 10 mg/kg, po by [125I]sauvagine binding and autoradiography relative to control; format: functional; in short: as §1
[8] = system: Rattus norvegicus; assay: Anxiolytic-like activity in Sprague-Dawley rat assessed as decrease in latency to exit dark chamber at 3 mg/kg, po measured after 1 hr by defensive withdrawal test relative to control; format: functional; design: scale not given: the % may be the effect or the level left; in short: as §4
[9] = system: Rattus norvegicus; assay: Anxiolytic-like activity in Sprague-Dawley rat assessed as increase in time spent in open arms at 30 mg/kg, po measured after 1 hr by elevated plus maze test; format: functional, organism-based; design: dose 30 mg/kg
In short: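 Group-housed male Sprague-Dawley rats (180-300 g) dosed po in 0.25% Methocel 1 h before elevated plus maze; arm entry defined as all four paws in arm; percent time in open arms scored; test doses 1.0, 3.0, 10, 30 mg/kg; positive control at 18 mg/kg; n = 13-15/dose; mean ± SEM, ANOVA then Fisher's LSD.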

[10] = system: Rattus norvegicus; assay: Ex vivo receptor occupancy of CRF1 receptor in Sprague-Dawley rat brain at 0.3 mg/kg, po by [125I]sauvagine binding and autoradiography relative to control; format: functional; in short: as §1
[11] = system: Rattus norvegicus; assay: Hepatic blood flow in iv dosed female Sprague-Dawley CD rat; format: ADME, organism-based, Liver; conditions: in vivo
[12] = Oral bioavailability in male Sprague-Dawley CD rat at 5 mg/kg relative to 1 mg/kg, iv dose; format: ADME, organism-based; conditions: in vivo; in short: as §2
[13] = Elimination half life in female Sprague-Dawley CD rat at 1 mg/kg, iv; format: ADME, organism-based; design: dose 1 mg/kg, route intravenous; conditions: in vivo, read-out: beta t1/2 (converted); in short: as §2
[14] = Volume of distribution at steady state in Beagle dog at 5 mg/kg, iv; format: ADME, organism-based, Canis lupus familiaris; design: dose 5 mg/kg, route intravenous; conditions: in vivo, read-out: Vdss
In short: (§5)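 Male beagle dogs (8.0-11.0 kg) dosed intravenously. Plasma sampled at 0.25, 0.5, 1, 2, 4, 6, 8, 12 and 24 h after dosing. Liquid–liquid extraction in hexane/ether, then LC/MS/MS assay (quantitation limit 1 ng/mL). Concentrations expressed as free base. Parameters obtained by noncompartmental analysis as for rat. Mean ± SD.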

[15] = system: Rattus norvegicus; assay: Toxicity in Sprague-Dawley rat assessed as time spent on rotarod at 30 mg/kg, po after 1 hr by rotarod test; format: organism-based; design: dose 30 mg/kg, route oral; conditions: in vivo
In short: (§6)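 Male Sprague-Dawley rats received a single oral gavage dose of 30 mg/kg (free base weight) in 0.5% methocel–Tween-80 (99:1) or vehicle alone. Behaviour was assessed 1 h postdose, as time on the rotorod in seconds for the rotorod test and total distance travelled in cm for open-field locomotor activity. Values are mean ± SEM, n = 8 per group.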

[16] = system: Rattus norvegicus; assay: Toxicity in Sprague-Dawley rat assessed as total distance traveled at 30 mg/kg, po after 1 hr by open-field locomotor activity test; format: organism-based; design: dose 30 mg/kg, route oral; conditions: in vivo; in short: as §6
[17] = Cmax in Beagle dog at 5 mg/kg, po; format: ADME, organism-based, Canis lupus familiaris; design: dose 5 mg/kg, route oral; conditions: in vivo; in short: as §3
[18] = system: Rattus norvegicus; assay: Ex vivo receptor occupancy of CRF1 receptor in Sprague-Dawley rat brain at 3 mg/kg, po by [125I]sauvagine binding and autoradiography relative to control; format: functional; in short: as §1
[19] = system: Rattus norvegicus; assay: Anxiolytic-like activity in Sprague-Dawley rat assessed as decrease in latency to exit dark chamber at 30 mg/kg, po measured after 1 hr by defensive withdrawal test relative to control; format: functional; design: scale not given: the % may be the effect or the level left; in short: as §4
[20] = Elimination half life in male Sprague-Dawley CD rat at 1 mg/kg, iv; format: ADME, organism-based; design: dose 1 mg/kg, route intravenous; conditions: in vivo, read-out: beta t1/2 (converted); in short: as §2
[21] = system: Rattus norvegicus; assay: Ex vivo receptor occupancy of CRF1 receptor in po dosed Sprague-Dawley rat brain by [125I]sauvagine binding and autoradiography relative to control; format: functional; conditions: read-out: MED; in short: as §1
[22] = system: Rattus norvegicus; assay: Ex vivo receptor occupancy of CRF1 receptor in Sprague-Dawley rat brain at 1 mg/kg, po by [125I]sauvagine binding and autoradiography relative to control; format: functional; in short: as §1
[23] = Tmax in male Sprague-Dawley CD rat at 5 mg/kg, po; format: ADME, organism-based; design: dose 5 mg/kg, route oral; conditions: in vivo; in short: as §2
[24] = Clearance in male Sprague-Dawley CD rat at 1 mg/kg, iv; format: ADME, organism-based; design: dose 1 mg/kg, route intravenous; conditions: in vivo; in short: as §2
[25] = Tmax in Beagle dog at 20 mg/kg, po; format: ADME, organism-based, Canis lupus familiaris; design: dose 20 mg/kg, route oral; conditions: in vivo
[26] = Elimination half life in Beagle dog at 1 mg/kg, iv; format: ADME, organism-based, Canis lupus familiaris; design: dose 1 mg/kg, route intravenous; conditions: in vivo, read-out: beta t1/2 (converted); in short: as §3
[27] = Volume of distribution at steady state in Beagle dog at 1 mg/kg, iv; format: ADME, organism-based, Canis lupus familiaris; design: dose 1 mg/kg, route intravenous; conditions: in vivo, read-out: Vdss; in short: as §5
[28] = Cmax in Beagle dog at 20 mg/kg, po; format: ADME, organism-based, Canis lupus familiaris; design: dose 20 mg/kg, route oral; conditions: in vivo
[29] = Clearance in Beagle dog at 1 mg/kg, iv; format: ADME, organism-based, Canis lupus familiaris; design: dose 1 mg/kg, route intravenous; conditions: in vivo; in short: as §3
[30] = Oral bioavailability in Beagle dog at 20 mg/kg; format: ADME, organism-based, Canis lupus familiaris; conditions: in vivo

- clearance [2]: 14.5 mL/min/kg
- QH [3]: 55 mL/min/kg
- bioavailability [4]: 34%
- Vd [6]: 12.2 L/kg
- QH [11]: 55 mL/min/kg
- bioavailability [12]: 51%
- half-life [13]: 11.9 h
- Vd [14]: 18.4 L/kg
- Cmax [17]: 2380 nM
- half-life [20]: 9.7 h
- Tmax [23]: 0.5 h
- clearance [24]: 20 mL/min/kg
Structure (SMILES): COCCN(CCOC)c1nc(C)nc2c(-c3ccc(OC)cc3C)c(C)nn12
- Activity [1]: 82%
- Activity [5]: 73%
- Activity [7]: 60%
- Activity [8]: 62%
- Activity [9]: Active
- Activity [10]: 12%
- Time [15]: 158 s
- Activity [16]: 4986 cm
- Activity [18]: 48%
- Activity [19]: 59%
- minimal effective dose [21]: 3 mg/kg
- Activity [22]: 17%

- bioavailability [4]: 48%
- Vd [14]: 23.7 L/kg
- Cmax [17]: 1220 nM
Structure (SMILES): COCCN(CCOC)c1nc(C)nc2c(-c3cc(C)c(OC)cc3C)c(C)nn12

- Tmax [25]: 4 h
- half-life [26]: 33.3 h
- Vd [27]: 14.8 L/kg
- Cmax [28]: 1940 nM
- clearance [29]: 10 mL/min/kg
- bioavailability [30]: 4.7%
Structure (SMILES): CC[C@@H](C)Nc1nc(C)nc2c(-c3c(C)cc(OC)cc3OC)c(C)nn12
